Screening results: PubChem BioAssay, The Scripps Research Institute Molecular Screening Center
TAAR1 agonist = human TAAR1 agonists, primary screen, Fluo-8 calcium fluorescence, CHO RD-HGA16 cells. 360,000 tested, 0.99% active. vehicle wells 0%, saturating PEA agonist 100%. Trace amine-associated receptor 1 (Homo sapiens), Q96RJ0. activation, % at 3 µM;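 active = activation above the mean activation of all test compounds in the run plus 3 SD, cut at about 38% in these data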
Target sequence (Q96RJ0 whole entry, looked up): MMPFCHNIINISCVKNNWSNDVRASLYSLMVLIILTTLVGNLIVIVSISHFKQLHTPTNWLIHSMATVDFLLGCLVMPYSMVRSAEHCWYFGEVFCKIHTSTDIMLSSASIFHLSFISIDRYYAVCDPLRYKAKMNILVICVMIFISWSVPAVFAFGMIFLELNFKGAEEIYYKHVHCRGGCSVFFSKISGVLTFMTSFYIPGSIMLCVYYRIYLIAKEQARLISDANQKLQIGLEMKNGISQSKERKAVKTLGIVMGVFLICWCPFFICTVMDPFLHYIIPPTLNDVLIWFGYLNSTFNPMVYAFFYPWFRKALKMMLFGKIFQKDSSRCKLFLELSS
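Benchmarks: low control DMSO, high control PEA (EC100); System: CHO RD-HGA16 cells carrying human TAAR1 plus Gα16; Detection: Fluo-8 fluorescence, 5 s baseline then 140 s kinetic read; Schedule: 17-24 h plating, Fluo-8 75 min 37 °C, 30 min RT; Read-out basis: % activation from peak over basal fluorescence ratio, DMSO-to-PEA scaled.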
CHO parental Ca = ATP-evoked calcium signal inhibitors, parental CHO, primary screen, counter-screen for OX1R antagonist project, cell-based, fluorescence, Fluo-8 calcium dye. AID 463079, 2010. parental CHO-K1, ATP-induced calcium, Fluo-8 fluorescence. 330,000 tested, 0.63% active. inhibition, % at 5.6 µM;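 active = inhibition above that plate's mean sample inhibition plus 3 SD, cut at about 26% in these data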
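test system = CHO parental line | reagent = ATP stimulus | measured by = intracellular calcium via Fluo-8 no-wash fluorescent dye | control set = ATP and no-ATP DMSO wells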
OX1R antag-1 = antagonists of human orexin 1 receptor (OX1R); OX1R-expressing cells, FRET antagonist read-out; 330,000 tested, 1.8% active; Orexin/Hypocretin receptor type 1 (Homo sapiens), O43613; AID 485270, 2010; inhibition, % at 6.6 µM; in the data active = inhibition mostly above about 38%, no sharp cut-off; inactive = mostly below about 40%
TAAR1 antag = human TAAR1 antagonists, primary screen, Fluo-8 calcium fluorescence, CHO RD-HGA16 cells; Trace amine-associated receptor 1 (Homo sapiens), Q96RJ0; AID 624466, 2012; antagonist; 360,000 tested, 1.5% active; inhibition, % at 3 µM;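 active = inhibition above a per-plate cutoff, the mean inhibition of test compounds on that plate plus 3 SD, cut at about 49% in these data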
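Assay system: RD-HGA16 CHO cells with stable hTAAR1 and Gα16 / Reagent: EC80 β-phenethylamine stimulus / Doses: 3 µM, single point / Timing: dye loading 75 min at 37 °C, then 30 min room temperature / Measured by: Fluo-8 intracellular calcium dye fluorescence, real-time kinetic reads / Controls: vehicle wells and EC80 agonist wells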
OX1R antag-2 = OX1R (HCRTR1) antagonists, primary screen, fluorescence, CHO/OX1R cells, Fluo-8 calcium, orexin A | inhibition, % at 5 µM | Orexin/Hypocretin receptor type 1 (Homo sapiens), O43613 | 330,000 tested, 0.43% active | Fluo-8 calcium fluorescence;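 active = inhibition above its plate's threshold, mean inhibition of all tested compounds on the plate plus 3 SD, cut at about 37% in these data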
Hits are given with their value; i = inactive; nt = no result shown. Only some compounds are listed: those with a hit (about 3.9% of all), similar ones and a draw of the others.

SMILES	TAAR1 agonist	CHO parental Ca	OX1R antag-1	TAAR1 antag	OX1R antag-2
C#CCOCCOCCOCCNc1nc(N2CCN(C(=O)CCCCCCCCCCNC(=O)[C@H](CCCCN)n3cc(C)nn3)CC2)nc(N2CCN(C(=O)CCCCCCCCCCNC(=O)[C@@H]([C@H](C)CC)n3cc(CCCCCN)nn3)CC2)n1	nt	73	i	nt	i
COc1ccccc1Nc1nn2c(=O)c3ccc(C(=O)N4CCCC(C)C4)cc3nc2s1 (centres undefined)	i	i	i	49.9	i
c1ccc(CNc2nc(NCc3cccs3)nc3ccsc23)cc1	52	nt	nt	81	nt
O=C(CCc1ccccc1)NNC(=S)NC(=O)c1ccc(Cl)cc1	nt	i	i	nt	i
Cc1cccc(CCN=c2c([N+](=O)[O-])nn(-c3ccccc3)n2O)c1	i	i	i	i	i
O=S(=O)(c1ccc(NC(=S)N/N=C/c2ccc(O)c(O)c2)cc1)N1CCOCC1	i	i	i	i	i
C=CCC[C@H](Cc1ccc(F)cc1)C(=O)OC[C@H](Cc1c[nH]c2ccccc12)NC(=O)[C@@H](CC=C)CC(=O)N(CCO)Cc1ccccc1	i	i	i	i	i
O=C(Nc1nnc(C(F)(F)F)s1)c1ccc(Br)s1	i	26	49	i	i
Cc1ccc2cc3cc(C(=O)NCCCN4CCCC4=O)oc3nc2c1	i	i	i	i	i
CN1C(=O)c2cccc3c(Br)ccc(c23)C1=O	i	i	i	i	i
CCCN1CCN(CC(=O)Nc2nncs2)CC1	i	i	i	i	i
Cc1ccc(Cl)cc1NC(=O)c1cc2ccccc2cc1O	i	58	i	i	46
CCC1Sc2ccc(S(=O)(=O)Nc3ccc(OC)cc3)cc2NC1=O (centres undefined)	56	i	i	i	i
CCCS(=O)(=O)NC(=O)C1(C)CCN(C(=O)c2cccc(C(F)(F)F)c2)C1 (centres undefined)	i	nt	nt	i	nt
O=c1oc2ccccc2c(O)c1CN1CCCCC1	i	i	68	i	i
O=c1c2ccccc2c(C=Nc2cccc(S(=O)(=O)NCc3ccco3)c2)c(O)n1-c1ccc(Cl)cn1	i	i	66	i	i
O=C(Nc1nc(-c2cccs2)c(C(=O)C(F)(F)F)s1)c1ccco1	i	i	i	i	i
O=C(NCc1ccccc1Cl)NCc1ccccc1Cl	i	i	i	i	i
COc1ccccc1Nc1ncccc1[N+](=O)[O-]	i	i	i	i	i
C[C@@H]1C(=O)O[C@H]2[C@H](O)[C@@]34[C@H]5C[C@@H](C(C)(C)C)[C@]36[C@@H](OC(=O)[C@@H]6O)O[C@@]4(C(=O)O5)[C@@]12O	i	i	i	i	i
COc1ccc(CCNC2=NCCS2)cc1OC	i	i	i	i	i
COC(=O)C1=C(N)N(c2ccccc2C(F)(F)F)C2=C(C(=O)CCC2)C1c1ccc2c(c1)OCO2 (centres undefined)	i	48	i	i	i
Cc1ccccc1C(=O)Oc1ccc2ccc(O)cc2c1	i	66	i	i	i
CCn1c2ccc(Cl)cc2c2nc3ccccc3nc21	i	i	69	i	i
COc1ccccc1NS(=O)(=O)c1cccc(NC(=O)CCNC(=O)c2ccccc2OC)c1	i	i	i	57.4	i
SMILES	TAAR1 agonist	CHO parental Ca	OX1R antag-1	TAAR1 antag	OX1R antag-2
CS(=O)(=O)c1ccc(Sc2nc3ccccc3[nH]2)c([N+](=O)[O-])c1	i	i	44	i	i
CC(C(=O)O)n1c2ccccc2c2cnn(C)c(=O)c21 (centres undefined)	i	nt	nt	i	nt
COc1ccccc1C(CNc1ncccc1[N+](=O)[O-])N(C)C (centres undefined)	i	i	67	i	i
Fc1ccc(Nc2nc(NCc3ccccc3)nc3ccsc23)cc1	i	nt	nt	i	nt
Cc1cc(C)cc(N/C(N)=N/c2nc(C)cc(C)n2)c1	39	i	i	i	i
CC(=O)c1c(C)[nH]c(C(=O)OC(C)C(=O)NC2CCCCC2)c1C (centres undefined)	i	nt	nt	i	nt
NC(c1csc(Nc2cc(Oc3ccccc3)ncn2)n1)C1CCCCC1 (centres undefined)	43	nt	nt	i	nt
N=c1n(Cc2ccc(Cl)cc2)c2ccccc2n1CC(O)COc1ccccc1 (centres undefined)	i	72	i	i	75
